MC4R antag cAMP: human MC4R antagonism in cAMP assay; P32245; MC4R-expressing cells, MTII-stimulated cAMP, LANCE TR-FRET; inhibition, % at 6.5 µM; hit rate 0.48% among 360,000;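 active = inhibition above its plate's cutoff, the mean of tested wells on that plate plus 3 SD, cut at about 29% in these data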;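 note: 0% = Melanotan II alone and 100% = Melanotan II plus saturating MCL0020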
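Test system: U2OS cells stably expressing human melanocortin 4 receptor (MC4R); also added: Melanotan II challenge; compound: 6.5 µM single dose; timing: 30-min compound preincubation, 1-h Melanotan II challenge, 1-h detection, room temperature; signal: Eu-cAMP/anti-cAMP TR-FRET, emission 671 nm; repeats: one well per compound, no replicates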
SMARCA2 activ: activators of SMARCA2 function; MG213 cells, MMTV-luciferase reporter, dexamethasone, overnight; activation, % at 9.1 µM; hit rate 1% among 370,000; AID 652017; in the data active = activation above about 7.8%;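 note: 0% = vehicle wells and 100% = reference activator wells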
MPTP inh: blocks calcium-induced mitochondrial swelling; isolated mouse mitochondria, Ca2+ swelling absorbance, 30 min; inhibition, % at 10 µM; hit rate 1.4% among 360,000; AID 602449;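 active = inhibition of 50% or more, scaled per plate between neutral and stimulator controls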;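 note: 0% = DMSO wells given calcium and 100% = 1 mM EGTA wells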
ATG4B inh: blocks human ATG4B protease cleavage of LC3 substrate. Q9Y4P1. ATG4B cleavage of LC3-PLA2, NBD-HPC fluorescence, 1 h. inhibition, % at 8.33 µM. hit rate 0.51% among 340,000. AID 504462; in the data active = inhibition above about 40%
Target sequence (Q9Y4P1 whole entry, looked up): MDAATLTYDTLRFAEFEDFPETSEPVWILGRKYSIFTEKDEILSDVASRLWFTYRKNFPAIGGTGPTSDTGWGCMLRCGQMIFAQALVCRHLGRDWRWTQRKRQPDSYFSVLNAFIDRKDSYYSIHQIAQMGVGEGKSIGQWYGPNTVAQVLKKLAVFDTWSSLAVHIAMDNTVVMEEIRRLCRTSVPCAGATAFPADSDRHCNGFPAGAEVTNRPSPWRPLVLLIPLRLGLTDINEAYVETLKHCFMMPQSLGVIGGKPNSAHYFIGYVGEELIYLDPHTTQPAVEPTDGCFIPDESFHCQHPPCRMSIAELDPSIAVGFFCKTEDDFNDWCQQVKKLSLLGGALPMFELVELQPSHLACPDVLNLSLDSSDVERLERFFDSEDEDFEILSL
MC4R barr agon: agonists of human melanocortin 4 receptor (MC4R) beta-arrestin; P32245; U2OS MC4R beta-arrestin complementation, luminescence; percent of melanotan II response, DMSO zero; activation, % at 8.9 µM; hit rate 0.98% among 360,000;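 active = activation above a per-plate cutoff, the mean activation of sample wells on that plate plus 3 SD, cut at about 8% in these data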
SMARCA2 conf: confirmation of SMARCA2 (BRM) function activators | hit rate 30% among 3,500 | MG213 cells, MMTV-luciferase with dexamethasone, luminescence, overnight; MG213 cells expressing E1A, Rb sequestered; DMSO wells 0%, reference activator 100% | activation, % at 9.1 µM | shares compounds with SMARCA2 activ;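 active = activation above its plate's cutoff, the mean activation of tested wells plus 3 SD, cut at about 7.9% in these data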
GAL4-VP16 Luc: activates GAL4-VP16 luciferase, flagging SMARCA2 activator hits; shares compounds with SMARCA2 activ; HEK293 GAL4-VP16 pG5luc reporter, luciferase luminescence; scaled: DMSO wells 0%, SAHA wells 100%; activation, % at 9.1 µM; hit rate 41% among 3,500; AID 686939;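 active = activation above the solvent-only control well mean plus 3 SD, averaged across control plates, cut at about 5.2% in these data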
Starred values were filed as active, the others as inactive; . = no result given. An excerpt weighted towards active compounds, which were near 4.1% of everything screened.

SMILES	MC4R antag cAMP	SMARCA2 activ	MPTP inh	ATG4B inh	MC4R barr agon	SMARCA2 conf	GAL4-VP16 Luc
N#Cc1ccc(NC(=O)OC2CC3CC2[C@H]2CCCCN2C3)cc1 (stereo partly specified)	.	-2	.	.	.	.	.
Cc1ccc(O)c(N=CC2=C(O)c3ccccc3C2=O)c1	-4	8.4*	4	-11	3	19*	14*
CC(C)c1ccc(NC(=O)COC(=O)C2CCCCC2)cc1	4	8.4*	-1	-4	0	0	1
C[C@H](O)[C@@H]1CN2CCc3ccc(N4CCOCC4)cc3[C@@H]2C[C@@H]1N(C)CC1CCCCC1	.	-1	.	.	.	.	.
O=C(COc1ccc(Cl)cc1)NCC(=O)N1CCC2(CC1)NCCc1[nH]cnc12	3	9.7*	-3	-3	1	3	2
CCOc1ccc(Oc2ccc(NS(=O)(=O)c3cc(C(=O)O)ccc3Cl)cc2)cc1	13	-4	-1	-32	-2	.	.
COc1ccc(CN2CN3Cc4ccc(C)cc4C3CS2(=O)=O)cc1 (stereo unspecified)	.	-4	.	.	.	.	.
COc1cc(-c2cnc3c(NC=O)cc(-c4ccc(S(C)(=O)=O)cc4)cn23)cc(OC)c1OC	-40	-4	-1	.	1	.	.
COc1ccc(NC(=O)c2cc(-c3ccccc3)on2)cc1OC	-4	-2	1	-1	6	.	.
COc1ccc(N/C(C)=C/C(=S)Nc2ccccc2)cc1	4	12*	2	33	-1	3	2
COc1ccc(S(=O)(=O)N2Cc3ccccc3CC2C(=O)Nc2nccs2)cc1 (stereo unspecified)	14	9.8*	-3	-3	2	4	3
COC(=O)CCC(=O)OC1(C)C(=O)C=C2C=C(c3ccsc3)OC=C2C1=O (stereo unspecified)	1	.	3	36	0	.	.
COc1ccc(C2NCCc3c2[nH]c2ccccc32)cc1CN1CCc2cc(OC)c(OC)cc2C1C (stereo unspecified)	13	.	0	2	0	.	.
O=C(Nc1ccc(F)cc1)C(c1cc2ccccc2o1)N1CCN(C(=O)c2ccco2)CC1 (stereo unspecified)	.	0	-2	.	.	.	.
CCN(CC)S(=O)(=O)c1ccc(C(=O)NNC(=O)c2cccs2)cc1	14	11*	0	1	-4	-1	2
O=C(O)C1CCCN1C(=O)c1cccc(Cl)c1 (stereo unspecified)	.	2	.	.	.	.	.
O=C(COc1ccc(-n2cnnn2)cc1)Nc1cccc(Cl)c1Cl	8	8.1*	-2	10	5	1	1
Clc1ccc(-n2c(Cc3cccs3)nnc2SC/C=C/c2ccccc2)cc1	.	-7	.	.	.	.	.
O=C1c2nc3cc(-c4ccco4)[nH]n3c(=O)c2CN1C1CCCCC1	10	11*	-2	2	-2	-2	2
CCOc1ccc2nc(C)cc(Nc3cccc([N+](=O)[O-])c3)c2c1	-7	14*	9	-18	-1	32*	3
CC(=O)Nc1cccc(-c2cc(NC(C)=O)c3ncc(-c4cccc(C(C)=O)c4)n3c2)c1	8	8.9*	-1	.	8.6*	4	1
N#Cc1ccc(OCCCN2CCC(C(O)(c3ccccc3)c3ccccc3)CC2)cc1	.	-1	.	.	.	.	.
Cc1ccc(C(=O)N/C(=C/c2ccco2)C(=O)NCC2CCCO2)cc1 (stereo unspecified)	-2	9.9*	4	-1	-1	2	1
O=C(CSc1nc2ccccc2[nH]1)Nc1ccc(F)cc1	-11	-2	-1	2	1	.	.
CCOC(=O)N1CCN(C(=O)C[C@@H]2C(=O)N3CCCC4=C3[C@@]2(C(=O)OCC)CCC4)CC1	.	0	.	.	.	.	.
SMILES	MC4R antag cAMP	SMARCA2 activ	MPTP inh	ATG4B inh	MC4R barr agon	SMARCA2 conf	GAL4-VP16 Luc
CCCC[C@H](C(=O)N(C)c1cccc(OC)c1)[C@@H](O)c1ccc(Cl)cc1	.	-4	.	.	.	.	.
COC(=O)[C@]12C[C@H](CC(=O)NCc3cccc(C(F)(F)F)c3)C(=O)N(Cc3ccccc3)C1=C[C@H](C1CCCC1)O[C@@H]2C	.	-3	.	.	.	.	.
O=P(Cc1cccc[n+]1[O-])(c1ccccc1)c1ccccc1	2	3	0	-7	-1	.	.
O=[N+]([O-])c1cc(/C=N/NC(=S)Nc2ccccc2Cl)ccc1Cl	-11	3	19	-8	-1	.	.
O=C(O)Cn1nc2c3c(cccc3c1=O)-c1ccccc1-2	3	3	-1	-1	0	.	.
Cc1ccccc1NC(=O)N(C)[C@H]1C[C@H]2c3[nH]c4c(-c5ccccc5)cccc4c3CCN2C[C@H]1[C@H](C)O	.	0	.	.	.	.	.
O=C1N2Cc3ccccc3C2CS(=O)(=O)N1Cc1ccccc1 (stereo unspecified)	.	-2	.	.	.	.	.
Cc1ccc2nc3c(cc(C(=O)NCc4ccco4)c(=N)n3C3CCCC3)c(=O)n2c1	7	9.1*	-3	.	0	15*	3
O=C(COn1nnc2ccccc21)NCC1CCCCC1	6	8.8*	0	1	0	6	4
Cc1ccc(NC(=O)CSc2nc3ccccc3c(=O)n2CCCN2CCCCC2)cc1C	5	13*	-3	-5	-1	6	3
COc1cc(C(=O)N2CC(=O)Nc3ccccc32)cc(OC)c1OC	-3	9.2*	-1	.	0	0	0
COC(=O)CSc1nc(-c2cccs2)ccc1C#N	4	11*	-4	0	-4	13*	8.0*
O=C1c2ccccc2C(=O)c2c(NCCCN(CCO)CCO)cccc21	-23	15*	6	-8	-3	40*	0
COc1cccc(-c2nc(N3CCN(C)CC3)c3ccccc3n2)c1O	-7	19*	1	-12	-1	19*	3
Cc1ccc(C(=O)CSc2nc(C)cc(=O)[nH]2)cc1	7	8.2*	0	-4	-1	-2	0
COc1ccc(S[C@]2(C(=O)N3CCN(C(C)=O)CC3)CC(=O)N[C@@H]2c2ccc(OC)cc2)cc1	.	-4	.	.	.	.	.
O=[N+]([O-])c1ccc(CN2CCN(c3nc4ccccc4s3)CC2)cc1	4	0	1	3	-1	.	.
CCOc1cc(/C=N/Nc2cccc(C(=O)O)c2)ccc1OC(=O)c1ccccc1	-4	11*	0	19	-4	5	18*
COc1ccccc1-c1cc(NC=O)c2ncc(-c3ccc(S(C)(=O)=O)cc3)n2c1	-28	1	0	.	2	.	.
COc1cc(NC(=O)c2ccccc2)c(C)cc1NC(=O)CSc1nnc(-c2cnccn2)n1-c1ccc(C)cc1	.	-4	.	.	.	.	.
O=C(Nc1ccc(Cl)cc1Cl)C1=Cc2ccccc2OC1	18	5	0	3	4	.	.
COc1ccc(-c2ccc3c(n2)CCCN3Cc2ccccc2C(F)(F)F)cc1	.	8.2*	.	.	.	3	5.8*
CCn1c([N+](=O)[O-])nc2c1c(=O)[nH]c(=O)n2C	-61	19*	0	3	-1	56*	2
Cc1ccc(NC(=O)COC(=O)c2ccccc2Cl)cc1S(=O)(=O)N(C)C	6	0	-1	-11	-2	.	.

Source: PubChem
